# Experimental data reported in ChEMBL document CHEMBL2380272, “Biological evaluation of bisbenzaldehydes against four Mycobacterium species” (Eur J Med Chem, 2013).
# Tests used:
# [1] = tested on: Mycobacterium tuberculosis; assay: Antimycobacterial activity against Mycobacterium tuberculosis H37Rv ATCC 27294 assessed as growth inhibition at 10 uM after 6 days by luciferase reporter gene assay relative to control; format: functional; conditions: H37Rv ATCC 27294, 144 h, read-out: GI
# Outline: (§1)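 Luminescent M. tb H37Rv (hsp60-driven luciferase) in 7H9 + 10% FCS was seeded at 50 000 RLU/mL. Compounds were tested at 10, 1 and 0.1 µM from 10 mM DMSO stocks. After 6 days, luminescence was read with 1% n-decanal. Growth inhibition (%) was expressed against untreated culture, with triplicates.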
# [2] = tested on: Mycobacterium tuberculosis; assay: Antimycobacterial activity against Mycobacterium tuberculosis H37Rv ATCC 27294 assessed as growth inhibition at 0.1 uM after 6 days by luciferase reporter gene assay relative to control; format: functional; conditions: H37Rv ATCC 27294, 144 h, read-out: GI; outline: as §1
# [3] = tested on: Mycobacterium tuberculosis; assay: Antimycobacterial activity against Mycobacterium tuberculosis H37Rv ATCC 27294 assessed as growth inhibition at 1 uM after 6 days by luciferase reporter gene assay relative to control; format: functional; conditions: H37Rv ATCC 27294, 144 h, read-out: GI; outline: as §1
# [4] = tested on: Mycobacterium tuberculosis; assay: Antimycobacterial activity against Mycobacterium tuberculosis H37Rv infected in mouse J774.A1 cells at 1 MOI assessed as intracellular bacterial growth inhibition at 10 uM after 1 hr by luciferase reporter gene assay relative to control; format: functional; conditions: J774.A1, 1 h, read-out: GI
# [5] = Cytotoxicity against human HepG2/C3A cells assessed as cell viability at 60 uM after 24 hrs by neutral red uptake assay relative to control; format: cell-based; conditions: read-out: Activity
# Outline: (§2)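 C3A cells grown in DMEM + 10% FCS, 40 000 cells/well, recovered overnight at 37 °C, 5% CO2. Exposed 24 h to serial dilutions in DMEM + 10% FCS from 18 mM DMSO stocks, DMSO limited to 1%. Neutral red added for 3 h, cells washed, dye extracted with ethanol/acetic acid (50%/1%), OD read at 540 nm with 620 nm reference. Viability expressed as % of untreated cells.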
# Salmonella typhimurium [6] = assay: Genotoxicity in recombinant Salmonella typhimurium TA104 expressing Vibrio fisheri luxabcd genes under transcriptional control of recN2-4 promoter assessed as concentration required to cause DNA damage measured every 5 mins for 4 hrs by vitotox assay in presence of S9 fraction; format: toxicity, organism-based; conditions: salmonella enterica subsp. enterica serovar typhimurium, s9, 4 h
# Outline: (§3)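 VITOTOX genox strain TA104 recN2-4 (recN promoter driving lux). Grown 16 h at 36 °C in poor LB, diluted 125-fold and shaken 1 h, then diluted 10-fold; rat aroclor S9 added for +S9 runs. Incubated at 30 °C with light read every 5 min for 4 h. Signal/noise = exposed over unexposed light. Highest concentration tested 10 µM.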
# [7] = tested on: Mycobacterium avium subsp. paratuberculosis; assay: Antimycobacterial activity against Mycobacterium avium subsp. paratuberculosis ATCC 19698 assessed as growth inhibition after 6 days by luciferase reporter gene assay; format: functional; conditions: ATCC 19698, 144 h
# Outline: (§4)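 Mycobacteria carrying the pSMT1 luciferase reporter plasmid. Compounds came from 10 mM DMSO stocks and were serially diluted in 7H9 + 10% FCS. Thawed bacteria were filtered, recovered 1 h at 37 °C, then added at 50 000 RLU/mL. After 6 days of culture, light was read for 10 s after adding 1% n-decanal. Triplicates were run, and MIC50 was the concentration giving 50% growth inhibition.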
# [8] = Cytotoxicity against human HepG2/C3A cells assessed as cell viability at 180 uM after 24 hrs by neutral red uptake assay relative to control; format: cell-based; conditions: read-out: Activity; outline: as §2
# [9] = tested on: Mycobacterium tuberculosis; assay: Antimycobacterial activity against Mycobacterium tuberculosis H37Rv infected in mouse J774.A1 cells at 1 MOI assessed as intracellular bacterial growth inhibition at 1 uM after 1 hr by luciferase reporter gene assay relative to control; format: functional; conditions: J774.A1, 1 h, read-out: GI
# Mycobacterium ulcerans = assay: Antimycobacterial activity against Mycobacterium ulcerans 1615 assessed as growth inhibition after 6 days by luciferase reporter gene assay; format: functional; conditions: Mycobacterium ulcerans, 1615, 144 h
# Outline: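 M. ulcerans 1615 carrying pSMT1 luciferase reporter plasmid, stock grown as surface pellicle on Sauton medium, cultured at 32 °C. Serial compound dilutions in 7H9 + 10% FCS from 10 mM DMSO stocks, tested in triplicate. Filtered bacteria added at 50 000 RLU/mL. After 6 days, wells collected and washed with PBS, 1% n-decanal in ethanol added, light read over 10 s. MIC50 = concentration giving 50% inhibition versus untreated.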
# Salmonella typhimurium [10] = assay: Toxicity in recombinant Salmonella typhimurium TA104 expressing luxabcd genes under transcriptional control of constitutive pr1 promoter assessed as concentration required to reduce cell viability measured every 5 mins for 4 hrs by vitotox assay in absence of S9 fraction; format: organism-based; conditions: salmonella enterica subsp. enterica serovar typhimurium
# Outline: (§5)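 Cytox strain TA104 pr1 (constitutive promoter driving lux), run alongside the genox strain. Grown in poor LB at 36 °C for 16 h, diluted 125-fold and shaken 1 h, then diluted 10-fold, with or without aroclor-rat S9. Luminescence read at 30 °C every 5 min over 4 h; a drop in light signal indicates reduced viability. Top concentration 10 µM.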
# [11] = Cytotoxicity against human HepG2/C3A cells assessed as cell viability at 120 uM after 24 hrs by neutral red uptake assay relative to control; format: cell-based; conditions: read-out: Activity; outline: as §2
# Salmonella typhimurium [12] = assay: Genotoxicity in recombinant Salmonella typhimurium TA104 expressing Vibrio fisheri luxabcd genes under transcriptional control of recN2-4 promoter assessed as concentration required to cause DNA damage measured every 5 mins for 4 hrs by vitotox assay in absence of S9 fraction; format: toxicity, organism-based; conditions: salmonella enterica subsp. enterica serovar typhimurium; outline: as §3
# [13] = Toxicity in recombinant Salmonella typhimurium TA104 expressing luxabcd genes under transcriptional control of constitutive pr1 promoter assessed as concentration required to reduce cell viability measured every 5 mins for 4 hrs by vitotox assay in presence of S9 fraction; format: organism-based; conditions: salmonella enterica subsp. enterica serovar typhimurium; read-out: Activity; outline: as §5
# [14] = tested on: Mycobacterium tuberculosis; assay: Antimycobacterial activity against Mycobacterium tuberculosis H37Rv ATCC 27294 assessed as growth inhibition after 6 days by luciferase reporter gene assay; format: functional; conditions: H37Rv ATCC 27294, 144 h; outline: as §4
# [15] = Selectivity index, ratio of NI50 for human HepG2/C3A cells to MIC50 for Mycobacterium tuberculosis H37Rv ATCC 27294; format: functional
# [16] = Antimycobacterial activity against Mycobacterium avium subsp. avium ATCC 15769 assessed as growth inhibition after 6 days by luciferase reporter gene assay; format: functional; conditions: ATCC 15769, 144 h; outline: as §4
# [17] = tested on: Mycobacterium tuberculosis; assay: Antimycobacterial activity against Mycobacterium tuberculosis H37Rv infected in mouse J774.A1 cells at 1 MOI assessed as intracellular bacterial growth inhibition at 0.1 uM after 1 hr by luciferase reporter gene assay relative to control; format: functional; conditions: J774.A1, 1 h, read-out: GI
SMILES,inhibition of growth at 10 µM [1] [%],inhibition of growth at 0.1 µM [2] [%],inhibition of growth at 1 µM [3] [%],other results
O=C(O)c1ccc(OCCCCCCCCCCOc2ccc(C(=O)O)cc2)cc1,40,< 10,< 10,–
CCCCCCCCCCCCOc1ccc(C=O)cc1,< 10,< 10,< 10,–
O=C(O)c1ccc(OCCCCCOc2ccc(C(=O)O)cc2)cc1,27,< 10,30,–
O=C(O)c1ccc(OCCCOc2ccc(C(=O)O)cc2)cc1,< 10,< 10,< 10,–
O=Cc1ccc(OCCCCCOc2ccc(C=O)cc2)cc1,95,< 10,39,"intracellular bacterial growth inhibition at 10 µM [4]: 46.8%; viability at 24 h, 60 µM [5]: 90.4%; Activity (Salmonella typhimurium [6]): > 10 µM; MIC50 [7]: 8.69 µM; viability at 24 h, 180 µM [8]: 45.6%; percent inhibition of intracellular bacterial growth at 1 µM [9]: 38.1%; MIC50 (Mycobacterium ulcerans): > 10 µM; Activity (Salmonella typhimurium [10]): > 10 µM; viability at 24 h, 120 µM [11]: 72.6%; Activity (Salmonella typhimurium [12]): > 10 µM; MCC at 4 h [13]: > 10 µM; MIC50 [14]: 1.63 µM; Selectivity Index [15]: >110.4; MIC50 [16]: 7.32 µM; intracellular bacterial growth inhibition at 0.1 µM [17]: 0.2%"
NNC(=O)c1ccncc1 [ISONIAZID],100,98,100,intracellular bacterial growth inhibition at 10 µM [4]: 97.7%; MIC50 [7]: < 0.1 µM; percent inhibition of intracellular bacterial growth at 1 µM [9]: 82.3%; MIC50 (Mycobacterium ulcerans): 0.39 µM; MIC50 [14]: < 0.1 µM; MIC50 [16]: < 0.1 µM; intracellular bacterial growth inhibition at 0.1 µM [17]: 37%
O=C(O)c1ccc(OCCCCCCOc2ccc(C(=O)O)cc2)cc1,39,< 10,26,–
O=Cc1ccc(OCCOc2ccc(C=O)cc2)cc1,90,< 10,41,"intracellular bacterial growth inhibition at 10 µM [4]: 39.2%; viability at 24 h, 60 µM [5]: 93.6%; Activity (Salmonella typhimurium [6]): > 10 µM; MIC50 [7]: > 10 µM; viability at 24 h, 180 µM [8]: 70.5%; percent inhibition of intracellular bacterial growth at 1 µM [9]: 32.6%; MIC50 (Mycobacterium ulcerans): > 10 µM; Activity (Salmonella typhimurium [10]): > 10 µM; viability at 24 h, 120 µM [11]: 85%; Activity (Salmonella typhimurium [12]): > 10 µM; MCC at 4 h [13]: > 10 µM; MIC50 [14]: 2.23 µM; Selectivity Index [15]: >80.7; MIC50 [16]: > 10 µM; intracellular bacterial growth inhibition at 0.1 µM [17]: 0.3%"
O=Cc1ccc(OCCOCCOc2ccc(C=O)cc2)cc1,70,< 10,12,–
c1ccc(OCCCCCCCCCCCCOc2ccccc2)cc1,< 10,< 10,< 10,–
O=C(O)c1ccc(OCCCCCCCOc2ccc(C(=O)O)cc2)cc1,38,< 10,14,–
O=C(O)c1ccc(OCCOc2ccc(C(=O)O)cc2)cc1,38,< 10,< 10,–
O=Cc1ccc(OCCCCOc2ccc(C=O)cc2)cc1,87,< 10,25,"intracellular bacterial growth inhibition at 10 µM [4]: 41.3%; viability at 24 h, 60 µM [5]: 86.1%; Activity (Salmonella typhimurium [6]): > 10 µM; MIC50 [7]: > 10 µM; viability at 24 h, 180 µM [8]: 55.7%; percent inhibition of intracellular bacterial growth at 1 µM [9]: 39%; MIC50 (Mycobacterium ulcerans): > 10 µM; Activity (Salmonella typhimurium [10]): > 10 µM; viability at 24 h, 120 µM [11]: 73.2%; Activity (Salmonella typhimurium [12]): > 10 µM; MCC at 4 h [13]: > 10 µM; MIC50 [14]: 3.21 µM; Selectivity Index [15]: >56.1; MIC50 [16]: > 10 µM; intracellular bacterial growth inhibition at 0.1 µM [17]: -0.9%"
O=Cc1cccc(OCCCCCOc2cccc(C=O)c2)c1,97,< 10,< 10,–
O=Cc1ccccc1OCCCCCOc1ccccc1C=O,39,< 10,15,–
O=Cc1cccc(OCCCCCCCCCCCCOc2cccc(C=O)c2)c1,< 10,< 10,< 10,–
O=C(O)c1ccc(OCCCCCCCCCCCOc2ccc(C(=O)O)cc2)cc1,15,< 10,< 10,–
O=[N+]([O-])c1ccc(OCCCCCCCCCCCCOc2ccc([N+](=O)[O-])cc2)cc1,91,< 10,< 10,–
O=Cc1ccc(OCCCCCCCCCCCCCCOc2ccc(C=O)cc2)cc1,98,30,57,–
O=C(O)c1ccc(OCCCCCCCCOc2ccc(C(=O)O)cc2)cc1,29,< 10,29,–
O=C(O)c1ccc(OCCCCCCCCCCCCOc2ccc(C(=O)O)cc2)cc1,< 10,< 10,< 10,–
O=Cc1ccc(OCC(O)COc2ccc(C=O)cc2)cc1,60,< 10,< 10,–
O=Cc1ccc(OCOc2ccc(C=O)cc2)cc1,85,< 10,30,"intracellular bacterial growth inhibition at 10 µM [4]: 41.3%; viability at 24 h, 60 µM [5]: 96.8%; Activity (Salmonella typhimurium [6]): > 10 µM; MIC50 [7]: > 10 µM; viability at 24 h, 180 µM [8]: 78.6%; percent inhibition of intracellular bacterial growth at 1 µM [9]: 35.2%; MIC50 (Mycobacterium ulcerans): > 10 µM; Activity (Salmonella typhimurium [10]): > 10 µM; viability at 24 h, 120 µM [11]: 91.6%; Activity (Salmonella typhimurium [12]): > 10 µM; MCC at 4 h [13]: > 10 µM; MIC50 [14]: 3 µM; Selectivity Index [15]: >60; MIC50 [16]: > 10 µM; intracellular bacterial growth inhibition at 0.1 µM [17]: 1.6%"
O=C(O)c1ccc(OCOc2ccc(C(=O)O)cc2)cc1,40,< 10,< 10,–
O=C(O)c1ccc(OCCCCCCCCCOc2ccc(C(=O)O)cc2)cc1,17,< 10,17,–
O=C(O)c1ccc(OCCCCOc2ccc(C(=O)O)cc2)cc1,27,< 10,26,–
